In ChEMBL document CHEMBL4699398, “The synthesis and biological evaluation of sanguinarine derivatives as anti-non-small cell lung cancer agents” (RSC Med Chem, 2020):
Activity calls are given as the source filed them. The calls are words filed in the database; no cut-off is given here.

How the values were obtained:
[1] = system: A549; experiment: Induction of cell cycle arrest in human A549 cells assessed as accumulation in S phase at 1 uM incubated for 24 hrs by […] propidium iodide staining based flow cytometry (reference value: 14.16 %); assay type: functional
[2] = system: NCI-H1975; experiment: Induction of cell cycle arrest in human H1975 cells assessed as accumulation in G2/M phase at 3 uM incubated for 24 hrs by […] propidium iodide staining based flow cytometry (reference value: 21.00 %); assay type: functional
[3] = system: NCI-H1975; experiment: Induction of apoptosis in human H1975 cells assessed as viable cells at 0.3 uM after 48 hrs by Annexin V-FITC/7-AAD staining based flow cytometric method (reference value: 88.02 %); assay type: functional; conditions: read-out: Activity
[4] = system: NCI-H1975; experiment: Induction of cell cycle arrest in human H1975 cells assessed as accumulation in G0/G1 phase at 1 uM incubated for 24 hrs by […] propidium iodide staining based flow cytometry (reference value: 62.86 %); assay type: functional
[5] = system: A549; experiment: Induction of apoptosis in human A549 cells assessed as late apoptotic cells at 0.3 uM after 48 hrs by Annexin V-FITC/7-AAD staining based flow cytometric method (reference value: 2.94 %); assay type: functional
[6] = system: NCI-H1975; experiment: Induction of apoptosis in human H1975 cells assessed as late apoptotic cells at 1 uM after 48 hrs by Annexin V-FITC/7-AAD staining based flow cytometric method (reference value: 4.63 %); assay type: functional
[7] = system: NCI-H1975; experiment: Induction of cell cycle arrest in human H1975 cells assessed as accumulation in G0/G1 phase at 3 uM incubated for 24 hrs by […] propidium iodide staining based flow cytometry (reference value: 62.86 %); assay type: functional
[8] = system: NCI-H1975; experiment: Antiproliferative activity against human H1975 cells assessed as inhibition of cell growth incubated for 72 hrs by CCK-8 assay; conditions: NCI-H1975, 72 h
[9] = system: NCI-H1975; experiment: Induction of apoptosis in human H1975 cells assessed as early apoptotic cells at 1 uM after 48 hrs by Annexin-V-FITC/7-AAD staining based flow cytometric method (reference value: 6.50 %); assay type: functional
[10] = system: NCI-H1975; experiment: Induction of apoptosis in human H1975 cells assessed as necrotic cells at 0.3 uM after 48 hrs by Annexin V-FITC/7-AAD staining based flow cytometric method (reference value: 0.85 %); assay type: functional
[11] = system: A549; experiment: Induction of apoptosis in human A549 cells assessed as early apoptotic cells at 1 uM after 48 hrs by Annexin V-FITC/7-AAD staining based flow cytometric method (reference value: 3.26 %); assay type: functional
[12] = system: NCI-H1975; experiment: Induction of apoptosis in human H1975 cells assessed as increase in cleaved PARP level at 0.1 to 3 uM after 24 hrs by Western blot analysis; assay type: functional, cell-based; conditions: dose microM 0.1-3, time 24.0 hrs
Procedure, shortened: (§1)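 After treatment, cells harvested and lysed in RIPA buffer; equal protein loaded on 12% SDS-PAGE and transferred to PVDF; blocked in 5% milk 2 h at room temperature; primary antibodies (AKT, p-AKT, cleaved caspase-3, cleaved caspase-9, PARP; GAPDH loading control) overnight at 4 °C; HRP secondaries 2 h at room temperature; chemiluminescent detection.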

[13] = system: NCI-H1975; experiment: Induction of apoptosis in human H1975 cells assessed as increase in cleaved caspase-3 level at 0.1 to 3 uM incubated for 24 hrs by Western blot analysis; assay type: functional, cell-based; conditions: dose microM 0.1-3, time 24.0 hrs; procedure, shortened: as §1
[14] = system: NCI-H1975; experiment: Induction of apoptosis in human H1975 cells assessed as early apoptotic cells at 0.3 uM after 48 hrs by Annexin V-FITC/7-AAD staining based flow cytometric method (reference value: 6.50 %); assay type: functional
[15] = system: A549; experiment: Antiproliferative activity against human A549 cells assessed as inhibition of cell growth incubated for 72 hrs by CCK-8 assay; conditions: A549, 72 h
[16] = system: A549; experiment: Induction of apoptosis in human A549 cells assessed as necrotic cells at 0.3 uM after 48 hrs by Annexin V-FITC/7-AAD staining based flow cytometric method (reference value: 0.70 %); assay type: functional
[17] = system: A549; experiment: Induction of apoptosis in human A549 cells assessed as increase in ROS production incubated for 20 mins by DCFH-DA staining based flow cytometry analysis; assay type: functional, cell-based; conditions: dose microM 0.3-3, time 20.0 min
Procedure, shortened: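 At 20 min after compound treatment, cells washed in PBS and loaded with 10 μM DCFH-DA in phenol red-free DMEM for 30 min at 37 °C in the dark; washed three times with PBS; DCF fluorescence of ROS-positive cells measured by flow cytometry with excitation at 488 nm.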

[18] = system: A549; experiment: Induction of apoptosis in human A549 cells assessed as increase in phosphorylated Akt level at 0.1 to 3 uM incubated for 24 hrs by Western blot analysis; assay type: functional, cell-based; conditions: dose microM 0.1-3, time 24.0 hrs; procedure, shortened: as §1
[19] = system: NCI-H1975; experiment: Induction of cell cycle arrest in human H1975 cells assessed as accumulation in G2/M phase at 1 uM incubated for 24 hrs by […] propidium iodide staining based flow cytometry (reference value: 21.00 %); assay type: functional
[20] = system: NCI-H1975; experiment: Induction of apoptosis in human H1975 cells assessed as increase in phosphorylated Akt level at 0.1 to 3 uM incubated for 24 hrs by Western blot analysis; assay type: functional, cell-based; conditions: dose microM 0.1-3, time 24.0 hrs; procedure, shortened: as §1
[21] = system: NCI-H1975; experiment: Induction of apoptosis in human H1975 cells assessed as viable cells at 1 uM after 48 hrs by Annexin V-FITC/7-AAD staining based flow cytometric method (reference value: 88.02 %); assay type: functional; conditions: read-out: Activity
[22] = system: NCI-H1975; experiment: Induction of cell cycle arrest in human H1975 cells assessed as accumulation in S phase at 0.3 uM incubated for 24 hrs by […] propidium iodide staining based flow cytometry (reference value: 14.13 %); assay type: functional
[23] = system: A549; experiment: Induction of apoptosis in human A549 cells assessed as early apoptotic cells at 0.3 uM after 48 hrs by Annexin V-FITC/7-AAD staining based flow cytometric method (reference value: 3.26 %); assay type: functional
[24] = system: NCI-H1975; experiment: Induction of apoptosis in human H1975 cells assessed as viable cells at 3 uM after 48 hrs by Annexin V-FITC/7-AAD staining based flow cytometric method (reference value: 88.02 %); assay type: functional; conditions: read-out: Activity
[25] = system: A549; experiment: Induction of apoptosis in human A549 cells assessed as increase in cleaved PARP level at 0.1 to 3 uM after 24 hrs by Western blot analysis; assay type: functional, cell-based; conditions: dose microM 0.1-3, time 24.0 hrs; procedure, shortened: as §1
[26] = system: A549; experiment: Induction of cell cycle arrest in human A549 cells assessed as accumulation in G0/G1 phase at 1 uM incubated for 24 hrs by […] propidium iodide staining based flow cytometry (reference value: 63.11 %); assay type: functional
[27] = system: A549; experiment: Induction of cell cycle arrest in human A549 cells assessed as accumulation in G2/M phase at 1 uM incubated for 24 hrs by […] propidium iodide staining based flow cytometry (reference value: 22.46 %); assay type: functional

`CN1c2c(ccc3cc4c(cc23)OCO4)-c2ccc3c(c2C1N1CCOCC1)OCO3` (configuration not stated) showed an Activity [1] of 15.64%, an Activity [2] of 13.21% and a viability at 0.3 µM [3] of 82.5%. The Activity [4] was 67.32%, the Activity [5] was 6.92% and the Activity [6] was 19.17%. The Activity [7] was 77.7%, the IC50 [8] was 1.16 µM and the Activity [9] was 10.59%. For the same compound, the Activity [10] was 0.98%, the Activity [11] was 8.03% and the Activity [12] was “Active”. The Activity [13] was “Active”, the Activity [14] was 10.94% and the IC50 [15] was 1.79 µM. The Activity [16] was 8.73%, the Activity [17] was “Dose-dependent effect” and the Activity [18] was “Active”. The Activity [19] was 19.67%, the Activity [20] was “Active” and the viability at 1 µM [21] was 67.4%. It also gave an Activity [22] of 14.07%, an Activity [23] of 4.92% and a viability at 3 µM [24] of 1.8%. The Activity [25] was “Active”, the Activity [26] was 70.03% and the Activity [27] was 14.29%.
